Shown are actives, neighbours in structure and some others; about 1.3% of the full set was active somewhere.
TCR CD3 inh: inhibitors of human TCR-CD3 interaction, primary screen, biochemical, fluorescence, TAMRA-labeled TCR probe; actives 0.37% (n = 360,000); T-cell receptor (TCR); inhibition, % at 9.4 µM; in the data active = inhibition above about 19%;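 note: recombinant mutant TCR 2C K166C tagged with TAMRA read by polarization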
DDE Tn7 FP inh: inhibitors of Tn7 peptide binding to fibrin DD(E), primary screen, biochemical, fluorescence polarization, human fibrin, Tn7 probe; Fibrinogen beta chain (Homo sapiens), P02675; FP displacement of FITC-Tn7 peptide from fibrin DD(E); 0% = median of compound wells per plate; inhibition, % at 8.3 µM; actives 0.13% (n = 370,000);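 active = inhibition above the mean of compounds falling within the control limits plus 3 SD of them, cut at about 14% in these data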
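Test system: human clot-derived fibrin DD(E) complex / Quantity: 2 µM final DD(E) protein / Incubation: 10 min plus 3 h, room temperature / Measured by: fluorescence polarization / Benchmarks: high control of 10 µM Aha-Tn7 peptide / Replicates: singlicate testing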
DDE Tn6 FP inh: inhibitors of Tn6 peptide binding to fibrin DD(E), primary screen, biochemical, fluorescence polarization, human fibrin, Tn6 probe | actives 0.21% (n = 370,000) | Fibrin DD(E) TRITC-Tn6 fluorescence polarization displacement | AID 720509, 2013 | inhibition, % at 8.3 µM | Fibrinogen beta chain (Homo sapiens), P02675;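 active = inhibition above a per-campaign cutoff: mean of compounds within control limits plus 3 SD, cut at about 15% in these data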
HTRA1 inh: HTRA1 serine protease inhibitors, primary screen, biochemical, fluorescence polarization, HTS; Q92743; actives 0.5% (n = 340,000); inhibition, % at 5.96 µM; recombinant HTRA1, FP-rhodamine activity-based probe; in the data active = inhibition above about 36%
mABHD4 FP: ABHD4 inhibitors, primary screen, biochemical, fluorescence polarization, mouse; actives 0.54% (n = 370,000); purified mABHD4, FP-Rh probe fluorescence polarization; (Lyso)-N-acylphosphatidylethanolamine lipase (Mus musculus), Q8VD66; inhibition, % at 8.92 µM;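 active = inhibition exceeding the mean over every tested compound plus 3 SD, cut at about 30% in these data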
Target sequence (Q8VD66 whole entry, looked up): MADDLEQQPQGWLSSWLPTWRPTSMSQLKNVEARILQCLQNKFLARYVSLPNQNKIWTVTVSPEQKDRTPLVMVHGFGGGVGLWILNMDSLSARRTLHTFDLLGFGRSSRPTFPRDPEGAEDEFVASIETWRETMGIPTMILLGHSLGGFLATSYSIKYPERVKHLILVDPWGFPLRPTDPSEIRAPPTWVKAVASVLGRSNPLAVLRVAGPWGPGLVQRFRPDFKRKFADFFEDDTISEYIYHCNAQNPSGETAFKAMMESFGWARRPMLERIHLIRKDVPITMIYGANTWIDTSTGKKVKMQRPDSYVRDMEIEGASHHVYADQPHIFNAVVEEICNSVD
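system = mouse ABHD4 enzyme, wild type | medium = HEPES pH 7.0, NaCl, Pluronic buffer | also added = FP-Rh probe | incubation = Enzyme–compound pre-incubation 45 min, then probe 60 min, both 25 °C | technique = fluorescence polarization, excitation 525 nm, emission 598 nm, BODIPY TMR filters | controls = S159A mutant high control, sample median low control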
HTRA1 inh conf: HTRA1 protease inhibitors, retest, confirmation, biochemical, fluorescence polarization. shares compounds with HTRA1 inh. recombinant HTRA1, FP-rhodamine activity-based probe. inhibition, % at 5.96 µM. actives 66% (n = 1,600);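 active = mean inhibition over three repeats above a set limit taken from the earlier primary screen, cut at about 37% in these data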;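 note: inhibitors block probe binding so polarization drops and inhibition rises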
Each line names hits and unclear results; the compound was inactive in the other large screens (follow-up assays come after a bar, where shown).

COc1ccc(CNC(=O)CCCC2=NS(=O)(=O)c3ccccc3N2)cc1	none
COC(=O)C1=C(C)NC(=O)/C1=C\c1cc(C)n(-c2cccc(C)c2)c1C	HTRA1 inh 52 | HTRA1 inh conf 38
COc1cc(/C=C(\C#N)C(=O)c2ccc(O)c(O)c2)cc(I)c1O	TCR CD3 inh 23, HTRA1 inh 41 | HTRA1 inh conf inactive
Cc1cccc2sc(NNC(=O)c3cc(-c4cccs4)nc4ccccc34)nc12	HTRA1 inh 44 | HTRA1 inh conf 42
CCCC(=O)NC(c1cccs1)c1cc(Cl)c2cccnc2c1O (stereo unspecified)	HTRA1 inh 63 | HTRA1 inh conf 56
C=CCn1c(C)cc(-c2csc(N)n2)c1C	HTRA1 inh 60 | HTRA1 inh conf inactive
Cc1cccc2c(=O)cc(C)n(Cc3ccccc3)c12	none
COc1cccc(/C=N/Nc2ncnc3scc(-c4ccccc4)c23)c1O	HTRA1 inh 45 | HTRA1 inh conf inactive
NC(=O)c1cc2c3ccccc3ccn2c1-c1ccccc1	HTRA1 inh 42 | HTRA1 inh conf inactive
CCOc1cc(/C=C2\C(=O)N(c3ccc(C(N)=O)cc3)N=C2C)ccc1OC(=O)c1cccs1	none (no result: TCR CD3 inh, DDE Tn7 FP inh, DDE Tn6 FP inh, mABHD4 FP)
COc1cc(CNc2ccc(N3CCCCC3)cc2)ccc1OCC(=O)NC(C)(C)C	HTRA1 inh 41 | HTRA1 inh conf inactive
Cc1ccc(-n2c(O)c(/C=N/Nc3ccc(S(=O)(=O)N4CCOCC4)cc3[N+](=O)[O-])c3ccccc3c2=O)c(C)c1	HTRA1 inh 48 | HTRA1 inh conf 156
Cc1ccc(OCC(=O)Nc2ccc(C(N)=O)cc2)cc1	none
Cc1cccc(NC(=O)Oc2ccc(Cl)c3cccnc23)c1	HTRA1 inh 54 | HTRA1 inh conf 41
CCCOc1ccc(C(CC(=O)O)NC(=O)c2cccs2)cc1 (stereo unspecified)	none
O=C(CCN1C(=O)/C(=C/c2ccc(F)cc2)SC1=S)NCCCn1ccnc1	none
COc1ccc(S(=O)(=O)/N=C2\C=C(Nc3ccc(O)cc3)C(=O)c3ccccc32)cc1	HTRA1 inh 84, mABHD4 FP 75 | HTRA1 inh conf active
Oc1[nH]c2ccccc2c1N=Nc1nc2ccccc2s1	none
CCCCCCCCCCCCCCCC[N+](C)(C)Cc1ccc(F)cc1	HTRA1 inh 64, mABHD4 FP 44 | HTRA1 inh conf 64
Cc1cc(C)c(C#N)c(SCc2ccccc2)n1	none
COCc1cc(CN2CCCC2)c(O)c2ncccc12	none
CC(C)C(=O)NC(c1cccs1)c1cc([N+](=O)[O-])c2cccnc2c1O (stereo unspecified)	HTRA1 inh 38 (no result: TCR CD3 inh, DDE Tn7 FP inh, DDE Tn6 FP inh, mABHD4 FP) | HTRA1 inh conf 37
CCN(CC)c1ccc(C(NC(=O)C(C)C)c2ccc3cccnc3c2O)cc1 (stereo unspecified)	HTRA1 inh 56 | HTRA1 inh conf 61
Oc1c(C(Nc2nc3ccccc3s2)c2ccco2)ccc2cccnc12 (stereo unspecified)	HTRA1 inh 36 | HTRA1 inh conf 40
Cc1ccc(NC(=O)NNS(=O)(=O)c2ccc(Br)cc2)cc1	none
CCOc1ccc(C(Nc2cccnc2)c2cc(Cl)c3cccnc3c2O)cc1 (stereo unspecified)	HTRA1 inh 43 | HTRA1 inh conf 42
CCCCC1=CC2=CC(=O)C(C)(OC(=O)CC)C(=O)C2=CN1CCc1c[nH]c2ccccc12 (stereo unspecified)	HTRA1 inh 51 | HTRA1 inh conf 36
COc1ccccc1Nc1ccc(N)cc1	HTRA1 inh 68 | HTRA1 inh conf 56
CCOc1ccc(N2C(=O)CNC2=S)cc1	none
O=C(COC(=O)c1ccc2ncsc2c1)NC(=O)NCc1ccccc1	HTRA1 inh 39 | HTRA1 inh conf inactive
COc1cc2c(cc1OC)C(=O)C(Br)CC2 (stereo unspecified)	HTRA1 inh 42 (no result: TCR CD3 inh, DDE Tn7 FP inh, DDE Tn6 FP inh, mABHD4 FP) | HTRA1 inh conf inactive
CCCOc1ccc(N)cc1N	HTRA1 inh 56 | HTRA1 inh conf inactive
Cc1ccc(C(C)C)c(OCc2ccc(C(=O)N/N=C/c3ccc(O)c(O)c3)cc2)c1	HTRA1 inh 63 | HTRA1 inh conf 56
CCCCC(=O)NC(c1ccc(N(C)C)cc1)c1ccc2cccnc2c1O (stereo unspecified)	HTRA1 inh 46 | HTRA1 inh conf 61
Cc1ccc(NS(=O)(=O)c2ccc3c(c2)NC(=O)CCS3)c(Cl)c1	none
CCCC(=O)NC(c1ccccc1Cl)c1c(O)ccc2ccccc12 (stereo unspecified)	none
Cc1ccc(/C=C(\CCC(=O)O)c2nc3ccccc3s2)cc1[N+](=O)[O-]	none
O=C(O)Cc1ccc(N=Nc2c(O)c(C(=O)O)cc3ccccc23)cc1	HTRA1 inh 45 | HTRA1 inh conf 43
CCCC(=O)NC(c1ccc(Cl)cc1Cl)c1ccc2cccnc2c1O (stereo unspecified)	HTRA1 inh 53 | HTRA1 inh conf 56
CC1=CCC2C(=O)N(c3ccc(C(=O)Nc4ccccc4Cl)cc3)C(=O)C2C1 (stereo unspecified)	none
CCc1nc2ccc(C(=O)NCCc3ccco3)cc2nc1CC	none (no result: TCR CD3 inh, DDE Tn7 FP inh, DDE Tn6 FP inh, mABHD4 FP)
CCN1C(=O)[C@@H]2[C@@H]3CN(S(=O)(=O)c4ccc(C)cc4)[C@@H](c4ccccc4)[C@@H]3C(=O)C[C@@H]2C1=O	none (no result: HTRA1 inh)
CC(=O)NC(c1ccc(Cl)cc1Cl)c1ccc2cccnc2c1O (stereo unspecified)	HTRA1 inh 73 | HTRA1 inh conf 67
Oc1cc2ccccc2cc1-c1n[nH]c(=S)o1	HTRA1 inh 48 | HTRA1 inh conf 49
CN(C)c1nc(-c2ccccn2)nnc1-c1ccccc1	HTRA1 inh 52 | HTRA1 inh conf 57
COc1ccc(-c2cc3ccccc3n2CC(O)Cn2nc(C)cc2C)cc1 (stereo unspecified)	HTRA1 inh 38 | HTRA1 inh conf inactive
Cc1nc(CNC(=O)CC2C(=O)NCCN2Cc2cccc(Oc3ccccc3)c2)cs1 (stereo unspecified)	HTRA1 inh 44 | HTRA1 inh conf inactive
COc1ccc(/C=C2\SC(=O)N=C2N)cc1	none
OCCN1CCN(Cc2cc(Cl)c3cccnc3c2O)CC1	HTRA1 inh 52 | HTRA1 inh conf 54
Cc1cc(N=Nc2ccc(C)c(N=Nc3cc(C)c(N)cc3N)c2)c(N)cc1N	HTRA1 inh 77 | HTRA1 inh conf 74
COC(=O)c1ccc(N)cc1O	none
O=C(Nc1ccc(Nc2ccccc2)cc1)c1ccco1	HTRA1 inh 38 | HTRA1 inh conf inactive
CCCOC(c1ccccc1)(c1ccc(C(F)(F)F)cc1)C(Oc1nc(C)cc(C)n1)C(=O)O (stereo unspecified)	none

Source: PubChem (The Scripps Research Institute Molecular Screening Center)
